The nature of data set [1]: Therapeutic index, ratio of ED50 for antineoplastic activity against mouse L1210 cells allografted in CDF1 mouse to LD10 for CDF1 mouse. The conditions noted are these: read-out: TI. In outline:
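The therapeutic index is the fraction of the single-dose LD10 that gave 50% 60-day survival: ED50 divided by LD10. ED50 came from log-dose probit-survival plots in L1210-bearing male CDF1 mice (10⁵ cells ip, single ip dose in saline on day 1). LD10 came from concurrent toxicity controls.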

The subject of data set [2] is L1210. Nature of the data set: Antineoplastic activity against mouse L1210 cells allografted in CDF1 mouse assessed as tumor growth inhibition at 24 mg/kg, ip administered on day 1 post-tumor cell implantation. Type of data set: functional. The settings on record: route intraperitoneal.
In a further data set the test system is Mus musculus. Briefly: Toxicity in ip dosed CDF1 mouse. The conditions noted are these: in vivo. Type of data set: organism-based. In outline: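 Single-dose LD10 was found in concurrent toxicity controls using normal (non-tumor-bearing) mice, run alongside the L1210 survival experiment, with drug in physiological saline given ip.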
In data set [3] the test system is L1210. Nature of the data set: Antineoplastic activity against mouse L1210 cells allografted in CDF1 mouse assessed as median day of death at 24 mg/kg, ip administered on day 1 post-tumor cell implantation (reference value: 8 days). Type of data set: functional. The settings on record: route intraperitoneal. In outline: (§1)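 Male CDF1 mice were inoculated ip with 10⁵ L1210 cells. Drug in physiological saline was given ip as a single dose on day 1 postimplant, at the maximum non-toxic dose relative to the concurrent LD10. There were 10 mice per test group and 30 in the control group, followed for 60 days. Median day of death counted dying mice only. Increase in life span excluded survivors.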

In data set [4] the test system is L1210. Nature of the data set: Antineoplastic activity against mouse L1210 cells allografted in CDF1 mouse assessed as dose causing 50% 60-day host survival at 24 mg/kg, ip administered on day 1 post-tumor cell implantation. The format is functional. The settings on record: route intraperitoneal. In outline:
as §1

The subject of data set [5] is L1210. Briefly: Antineoplastic activity against mouse L1210 cells allografted in CDF1 mouse assessed as increase in host life span at 24 mg/kg, ip administered on day 1 post-tumor cell implantation. The conditions noted are these: route intraperitoneal. The format is functional. In outline: as §1

For orientation: ED50 means the dose at which the effect has come halfway, by size or by number of responders. For the compound `O=NN(CCCl)C(=O)N[C@@H]1C(O)O[C@@H](CO)[C@H](O)[C@H]1O` (some centres not stated), the selectivity ratio in data set [1] worked out at 0.64. In the data set on L1210 [2], the LCK entry is listed as “>=6”. This compound returned an LD10 in the data set on Mus musculus of 33 mg/kg. In the data set with L1210 [3], the Time came out at 15 days. In addition, the ED50 with L1210 [4] was 21 mg/kg. Besides, the Activity in the data set on L1210 [5] worked out at 87%.

As to `O=NN(CCCl)C(=O)N[C@H]1C(O)O[C@H](CO)[C@@H](O)[C@@H]1O` (some centres not stated) [CHLOROZOTOCIN], in data set [1], the selectivity ratio was found to be 0.7. The LCK entry with L1210 [2] is given as “>=6”. In the data set on Mus musculus, the LD10 stood at 30 mg/kg. In addition, the Time in the data set with L1210 [3] was determined as 13 days. In addition, the ED50 in the data set on L1210 [4] was 21 mg/kg. The Activity with L1210 [5] is on record as 62%.
